According to ChEMBL document CHEMBL1145781, “Synthesis and structure-activity relationships of 5-amino-6-fluoro-1-[(1R,2S)-2-fluorocyclopropan-1-yl]-8-methylquinolonecarboxylic acid antibacterials having fluorinated 7-[(3R)-3-(1-aminocyclopropan-1-yl)pyrrolidin-1-yl] substituents” (J Med Chem, 2003):
Values after ≈ are worked out from the molar mass of the structure shown.

Experiments:
[1] = Total concentration in liver was determined after 6 hr of intravenous administration to rats (n=4) at dose of 20 mg/kg; format: ADME, organism-based; parameters: time < 6 hr, dose 20 mg/kg, route intravenous; conditions: rat
[2] = Total concentration in lung was determined after 6 hr of intravenous administration to rats (n=4) at dose of 20 mg/kg; format: ADME, organism-based; parameters: time < 6 hr, dose 20 mg/kg, route intravenous; conditions: rat
[3] = Total concentration in serum was determined after 6 hr of intravenous administration to rats (n=4) at dose of 20 mg/kg; format: ADME, organism-based; parameters: time < 6 hr, dose 20 mg/kg, route intravenous; conditions: rat
[4] = Half life in kidney was determined after intravenous administration to rats (n=4) at dose of 20 mg/kg; format: ADME, organism-based; parameters: dose 20 mg/kg, route intravenous; conditions: rat
[5] = Half life in liver was determined after intravenous administration to rats (n=4) at dose of 20 mg/kg; format: ADME, organism-based; parameters: dose 20 mg/kg, route intravenous; conditions: rat
[6] = Kidney concentration was determined after 5 min. of intravenous administration to rats (n=4) at dose of 20 mg/kg; format: ADME, organism-based; parameters: dose 20 mg/kg, route intravenous; conditions: rat
[7] = Half life in serum was determined after intravenous administration to rats (n=4) at dose of 20 mg/kg; format: ADME, organism-based; parameters: dose 20 mg/kg, route intravenous; conditions: rat
[8] = Liver concentration was determined after 5 min. of intravenous administration to rats (n=4) at dose of 20 mg/kg; format: ADME, organism-based; parameters: dose 20 mg/kg, route intravenous; conditions: rat
[9] = Lung concentration was determined after 5 min. of intravenous administration to rats (n=4) at dose of 20 mg/kg; format: ADME, organism-based; parameters: dose 20 mg/kg, route intravenous; conditions: rat
[10] = Serum concentration was determined after 5 min. of intravenous administration to rats (n=4) at dose of 20 mg/kg; format: ADME, organism-based; parameters: dose 20 mg/kg, route intravenous; conditions: rat
[11] = Solubility was determined in water; format: physicochemical
Enterococcus sp. [12] = assay: Antibacterial activity was determined against clinically isolated vancomycin-A resistant enterococci (VRE) strains (33 strains); format: functional
Enterococcus sp. [13] = assay: Antibacterial activity was determined against clinically isolated vancomycin-B resistant enterococci (VRE) strains (10 strains); format: functional
Escherichia coli = assay: Antibacterial activity was determined against Escherichia coli NIHJ strain after incubation at 37 degrees C for 18 h; format: functional
Enterococcus faecalis = assay: Antibacterial activity was determined against Enterococcus faecalis ATCC 19433 strain after incubation at 37 degrees C for 18 h; format: functional; conditions: ATCC 19433, 18 h
Klebsiella pneumoniae = assay: Antibacterial activity was determined against Klebsiella pneumoniae type II strain after incubation at 37 degrees C for 18 h; format: functional
Pseudomonas aeruginosa = assay: Antibacterial activity was determined against Pseudomonas aeruginosa PAO1 strain after incubation at 37 degrees C for 18 h; format: functional
[14] = tested on: Staphylococcus epidermidis; assay: Antibacterial activity was determined against Staphylococcus epidermis 56500 strain after incubation at 37 degrees C for 18 h; format: functional
Staphylococcus aureus [15] = assay: Antibacterial activity was determined against Staphylococcus aureus FDA 209-P strain after incubation at 37 degrees C for 18 h; format: functional
Streptococcus pyogenes = assay: Antibacterial activity was determined against Streptococcus pyogenes G-36 strain after incubation at 37 degrees C for 18 h; format: functional
Streptococcus pneumoniae [16] = assay: Antibacterial activity was determined against Streptococcus pneumoniae J-24 strain after incubation at 37 degrees C for 18 h; format: functional
Staphylococcus aureus [17] = assay: Antibacterial activity was determined against clinically isolated Levofloxacin-methicillin resistant Staphylococcus aureus (LVFX-r MRSA) strains (74 strains); format: functional
[18] = Mortality was determined after 150 mg/kg dose administered intravenously to 5-week old male mice at a speed of 0.2 mL/min counted on day 7 for total 5 mice; format: ADME, organism-based; parameters: dose 150 mg/kg, route intravenous; conditions: mouse, in vivo, iv
Summary of the method: (§1)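 Male Slc:ddY mice, 5 weeks old. Compound dissolved in 0.1 N NaOH in saline at varied concentrations and given as a single IV injection at 0.2 mL/min, total volume 10 mL/kg body weight. Deaths counted on day 7 and reported as dead/tested.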

Streptococcus mitis = assay: Antibacterial activity was determined against Streptococcus mitis IID685 strain after incubation at 37 degrees C for 18 h; format: functional
Streptococcus pneumoniae [19] = assay: Antibacterial activity was determined against clinically isolated penicillin resistant Streptococcus pneumoniae (PRSP) strains (50 strains); format: functional
[20] = Toxicity was determined as presence of micronucleated reticulocytes (MNRET) in blood at 24 and 48 h after 150 mg/kg dose administered intravenously to 5-week old male mice; negative.; format: organism-based; parameters: dose 150 mg/kg, route intravenous; conditions: mouse, in vivo, iv
[21] = Ratio of total concentration in kidney to that of serum after 6 hr of intravenous administration to rats (n=4) at dose of 20 mg/kg; format: ADME, organism-based; parameters: dose 20 mg/kg, route intravenous; conditions: rat
[22] = Ratio of total concentration in liver to that of serum after 6 hr of intravenous administration to rats (n=4) at dose of 20 mg/kg; format: ADME, organism-based; parameters: dose 20 mg/kg, route intravenous; conditions: rat
[23] = Ratio of total concentration in lung to that of serum after 6 hr of intravenous administration to rats (n=4) at dose of 20 mg/kg; format: ADME, organism-based; parameters: dose 20 mg/kg, route intravenous; conditions: rat
Rattus norvegicus = assay: Ratio of total concentration in serum to that of serum after 6 hr of intravenous administration to rats (n=4) at dose of 20 mg/kg; format: ADME, organism-based; parameters: dose 20 mg/kg, route intravenous; conditions: in vivo
[24] = Half life in lung was determined after intravenous administration to rats (n=4) at dose of 20 mg/kg; format: ADME, organism-based; parameters: dose 20 mg/kg, route intravenous; conditions: rat
[25] = Total concentration in kidney was determined after 6 hr of intravenous administration to rats (n=4) at dose of 20 mg/kg; format: ADME, organism-based; parameters: time < 6 hr, dose 20 mg/kg, route intravenous; conditions: rat
[26] = Mortality was determined after 50 mg/kg dose administered intravenously to 5-week old male mice at a speed of 0.2 mL/min counted on day 7 for total 5 mice; format: ADME, organism-based; parameters: dose 50 mg/kg, route intravenous; conditions: mouse, in vivo, iv; summary of the method: as §1
[27] = Mortality was determined after 100 mg/kg dose administered intravenously to 5-week old male mice at a speed of 0.2 mL/min counted on day 7 for total 2 mice; format: ADME, organism-based; parameters: dose 100 mg/kg, route intravenous; conditions: mouse, in vivo, iv; summary of the method: as §1
[28] = Mortality was determined after 150 mg/kg dose administered intravenously to 5-week old male mice at a speed of 0.2 mL/min counted on day 7 for total 2 mice; format: ADME, organism-based; parameters: dose 150 mg/kg, route intravenous; conditions: mouse, in vivo, iv; summary of the method: as §1
[29] = Toxicity was determined as presence of micronucleated reticulocytes (MNRET) in blood at 24 and 48 hr after 50 mg/kg dose administered intravenously to 5-week old male mice.; conditions: mouse, in vivo, iv

## Cc1c(N2C[C@@H](F)[C@@H](C3(N)CC3)C2)c(F)c(N)c2c(=O)c(C(=O)O)cn([C@@H]3C[C@@H]3F)c12 [DQ-113]
[1]
  AUC at 6 h: 36000 ng·h/mL
[2]
  AUC at 6 h: 37900 ng·h/mL
[3]
  AUC at 6 h: 9300 ng·h/mL
[4]
  half-life: 1.3 h
[5]
  half-life: 1.3 h
[6]
  concentration at 5 min: 33700 ng/mL
[7]
  half-life: 1.1 h
[8]
  concentration at 5 min: 46200 ng/mL
[9]
  concentration at 5 min: 22000 ng/mL
[10]
  concentration at 5 min: 11100 ng/mL
[11]
  solubility: 291 µg/mL (≈ 667 µM)
Enterococcus sp. [12]
  MIC50: 0.25 µg/mL (≈ 0.573 µM)
  MIC90: 2 µg/mL (≈ 4.58 µM)
Enterococcus sp. [13]
  MIC50: 0.25 µg/mL (≈ 0.573 µM)
  MIC90: 0.25 µg/mL (≈ 0.573 µM)
Escherichia coli
  MIC: ≤ 0.003 µg/mL
Enterococcus faecalis
  MIC: 0.025 µg/mL (≈ 0.0573 µM)
Klebsiella pneumoniae
  MIC: 0.013 µg/mL (≈ 0.0298 µM)
Pseudomonas aeruginosa
  MIC: 0.39 µg/mL (≈ 0.894 µM)
[14]
  MIC: ≤ 0.003 µg/mL
Staphylococcus aureus [15]
  MIC: ≤ 0.003 µg/mL
Streptococcus pyogenes
  MIC: ≤ 0.003 µg/mL
Streptococcus pneumoniae [16]
  MIC: ≤ 0.003 µg/mL
Staphylococcus aureus [17]
  MIC50: 0.12 µg/mL (≈ 0.275 µM)
  MIC90: 0.5 µg/mL (≈ 1.15 µM)
[18]
  Dead: 0
Streptococcus mitis
  MIC: ≤ 0.003 µg/mL
Streptococcus pneumoniae [19]
  MIC50: ≤ 0.008 µg/mL
  MIC90: 0.015 µg/mL (≈ 0.0344 µM)
[20]
  Toxicity: Non-toxic
[21]
  Kp at 6 h: 3.7
[22]
  Kp at 6 h: 3.9
[23]
  Kp at 6 h: 4.1
Rattus norvegicus
  Ratio: 1
[24]
  half-life: 0.9 h
[25]
  AUC at 6 h: 34800 ng·h/mL

## Cc1c(N2CC[C@@H]([C@H](C)N)C2)c(F)c(N)c2c(=O)c(C(=O)O)cn([C@@H]3C[C@@H]3F)c12
[11]
  solubility: 95 µg/mL (≈ 234 µM)
Escherichia coli
  MIC: ≤ 0.003 µg/mL
Enterococcus faecalis
  MIC: 0.025 µg/mL (≈ 0.0615 µM)
Klebsiella pneumoniae
  MIC: 0.025 µg/mL (≈ 0.0615 µM)
Pseudomonas aeruginosa
  MIC: 0.05 µg/mL (≈ 0.123 µM)
[14]
  MIC: ≤ 0.003 µg/mL
Staphylococcus aureus [15]
  MIC: ≤ 0.003 µg/mL
Streptococcus pyogenes
  MIC: ≤ 0.003 µg/mL
Streptococcus pneumoniae [16]
  MIC: ≤ 0.003 µg/mL
[26]
  Dead: 1
Streptococcus mitis
  MIC: ≤ 0.003 µg/mL
[27]
  Dead: 2
[28]
  Dead: 2
[29]
  Toxicity: Toxic
